One series deals with T1, Coagulation factor XII (Homo sapiens, UniProt P00748).
T1 sequence (P00748 whole entry): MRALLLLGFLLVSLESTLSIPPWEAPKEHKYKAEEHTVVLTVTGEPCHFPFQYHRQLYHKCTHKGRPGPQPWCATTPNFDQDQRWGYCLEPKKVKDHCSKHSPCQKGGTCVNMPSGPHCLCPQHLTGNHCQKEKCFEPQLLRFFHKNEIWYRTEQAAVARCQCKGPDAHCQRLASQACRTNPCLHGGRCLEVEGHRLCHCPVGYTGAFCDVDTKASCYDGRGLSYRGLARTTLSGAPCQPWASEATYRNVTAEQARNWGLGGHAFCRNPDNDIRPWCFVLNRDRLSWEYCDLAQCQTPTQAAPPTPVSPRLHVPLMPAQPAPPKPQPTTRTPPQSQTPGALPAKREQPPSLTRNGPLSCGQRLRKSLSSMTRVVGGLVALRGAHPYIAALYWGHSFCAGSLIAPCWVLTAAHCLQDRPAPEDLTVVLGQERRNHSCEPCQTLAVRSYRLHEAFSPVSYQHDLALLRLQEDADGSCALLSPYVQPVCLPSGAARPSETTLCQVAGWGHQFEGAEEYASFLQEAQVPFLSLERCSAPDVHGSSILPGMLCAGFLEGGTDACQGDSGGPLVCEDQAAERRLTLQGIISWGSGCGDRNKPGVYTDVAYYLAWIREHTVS
As to the kind of experiment: Inhibition of human coagulation factor XIIA using Boc-Gln-Gly-Arg-AMC as fluorogenic substrate measured at 1 min interval for 1 hr by fluorometric assay.

In another series the target is Prothrombin (Homo sapiens, UniProt P00734). As to the kind of experiment: Inhibition of human coagulation factor alpha-thrombin using Boc-Val-Pro-Arg-AMC as fluorogenic substrate measured at 1 min interval for 1 hr by fluorometric assay.
The nature of series [1]: Inhibition of porcine trypsin using Z-Gly-Gly-Arg-AMC as fluorogenic substrate measured at 1 min interval for 1 hr by fluorometric assay. More on the design: species or system Sus scrofa.
In series [2] the test system is Blood. As to the kind of experiment: Effect on blood coagulation in human blood assessed as increase in prothrombin time at 300 uM incubated for 3 mins followed by CaCl2 addition by PT reagent based assay relative to control. In kind it is ADME, tissue-based. As to conditions: 0.05 h. In a few lines:
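Clotting was started with PT reagent already containing CaCl2, prewarmed to 37 °C, and clotting time was recorded. Increase is given relative to DMSO; at least triplicate, mean ± SD.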

For series [3], the system named is Blood. The series is described as follows: Anticoagulant activity in human blood assessed as increase in activated partial thromboplastin time at 300 uM incubated for 1 min by aPTT reagent based assay relative to control. In kind it is functional. In short, it runs like this:
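Compounds were tested at 300 µM, and the increase was expressed relative to DMSO. The doubling concentration (EC2×) is the concentration prolonging aPTT twofold. At least triplicate, mean ± SD.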

The target of another series is Coagulation factor X (Homo sapiens, UniProt P00742). As to the kind of experiment: Inhibition of human coagulation factor Xa using Boc-Ile-Glu-Gly-Arg-AMC as fluorogenic substrate measured at 1 min interval for 1 hr by fluorometric assay.
Chain of Coagulation factor X (P00742 41-179 limits assumed): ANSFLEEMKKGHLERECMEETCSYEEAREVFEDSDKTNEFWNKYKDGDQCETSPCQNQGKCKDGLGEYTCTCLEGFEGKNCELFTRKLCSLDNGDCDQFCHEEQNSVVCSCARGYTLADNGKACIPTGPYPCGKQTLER
Chain of Coagulation factor X (P00742 235-488 limits assumed): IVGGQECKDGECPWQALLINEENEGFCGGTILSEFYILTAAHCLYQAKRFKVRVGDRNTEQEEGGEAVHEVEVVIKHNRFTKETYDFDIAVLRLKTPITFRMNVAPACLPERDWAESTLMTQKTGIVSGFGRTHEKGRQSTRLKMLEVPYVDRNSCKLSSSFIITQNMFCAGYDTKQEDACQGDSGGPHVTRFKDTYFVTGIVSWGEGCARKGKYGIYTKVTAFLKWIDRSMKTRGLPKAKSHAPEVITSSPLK
For series [4], the target named is T2, Coagulation factor XII (Homo sapiens) (UniProt P00748).
T2 sequence (whole entry): T1 sequence (P00748 whole entry)
The series is described as follows: Inhibition of human coagulation factor XIIA in presence of Boc-Gln-Gly-Arg-AMC as fluorogenic substrate at 1 uM measured at 1 min interval for 1 hr by fluorometric assay relative to control. In short, it runs like this: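 Screening of crude microscale amide-coupling products. Conversion was measured by 1H NMR and product content normalised to 76 µmol/L in DMSO, then tested at 1 µM and 100 nM in the fluorogenic FXIIa or thrombin assay. A 0-conversion reaction served as blank. Percent inhibition is from triplicates.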

For the next series, the species on record is Homo sapiens. As to the kind of experiment: Selectivity index, ratio of IC50 for inhibition of human coagulation factor alpha-thrombin using Boc-Val-Pro-Arg-AMC as fluorogenic substrate to IC50 for inhibition of human coagulation factor XIIA using Boc-Gln-Gly-Arg-AMC as fluorogenic substrate incubated for 1 hr by fluorometric assay.

The structures appear in SMILES notation.

The values below come from ChEMBL document CHEMBL4673255, “Acylated 1H-1,2,4-Triazol-5-amines Targeting Human Coagulation Factor XIIa and Thrombin: Conventional and Microscale Synthesis, Anticoagulant Properties, and Mechanism of Action” (J Med Chem, 2020).

With `Cc1ccc(S(=O)(=O)n2nc(-c3ccncc3)nc2N)cc1`, the IC50 is > 1 µM against Coagulation factor XII, > 5 µM against Prothrombin, > 5 µM in series [1] and > 5 µM on Coagulation factor X. Further, the values for the Activity in the series on Blood [2] and in the series on Blood [3] were 2% and 5%, respectively.

`Nc1nc(Nc2cccnc2)nn1C(=O)c1ccccc1`: the concentration for half-maximal inhibition (IC50) was > 5 µM against Coagulation factor XII, > 8 µM against Prothrombin, > 5 µM in series [1] and > 5 µM against Coagulation factor X. The Activity in the series on Blood [2] came out at 2%; in the series with Blood [3], 1%.

Turning to `Nc1nc(-c2ccccn2)nn1C(=O)Cc1ccccc1`, the half-maximal inhibitory concentration (IC50) at Coagulation factor XII is 0.21 µM; against Prothrombin it was 0.509 µM; in series [1], > 5 µM; against Coagulation factor X it was > 5 µM. The inhibition in series [4] worked out at 87%.

In the case of `Nc1n[nH]c(-c2ccccn2)n1`, the IC50 (against Coagulation factor XII; on Prothrombin; in series [1]; on Coagulation factor X) was > 5 µM each time.

In the case of `Nc1nc(-c2ccccn2)nn1C(=O)c1cccnc1`, the IC50 against Coagulation factor XII is 1.61 µM; at Prothrombin it was 0.494 µM; in series [1] it was > 5 µM; at Coagulation factor X it was > 5 µM. In series [4], the inhibition was 43%.

In the case of `Cc1cccc(C(=O)n2nc(-c3ccccn3)nc2N)c1`, the IC50 on Coagulation factor XII is 0.093 µM; against Prothrombin it was 0.086 µM; in series [1], > 5 µM; against Coagulation factor X, > 5 µM. In addition, the inhibition in series [4] came to 83%. For the same compound, the Activity with Blood [2] turned out to be 12%; in the series on Blood [3], 124%.

Turning to `Nc1nc(-c2ccccn2)nn1C(=O)c1ccccc1[N+](=O)[O-]`, the IC50 was 1.56 µM on Coagulation factor XII, > 5 µM at Prothrombin and > 5 µM against Coagulation factor X. In series [4], the inhibition came to 43%.

For the compound `Nc1nc(-c2ccccn2)nn1C(=O)C1CCOCC1`, the half-maximal inhibitory concentration (IC50) on Coagulation factor XII is 12.1 µM; against Prothrombin it was > 5 µM; in series [1], > 5 µM; against Coagulation factor X, > 5 µM. The inhibition in series [4] was 1%.

On to `Nc1nc(-c2ccccn2)nn1C(=O)c1ccc([N+](=O)[O-])cc1`, for which the IC50 on Coagulation factor XII is 5.93 µM; at Prothrombin, > 5 µM; on Coagulation factor X it was > 5 µM. Further, the inhibition in series [4] came out at 29%. Also, the Activity stood at 3% with Blood [2] and 35% in the series with Blood [3].

`Nc1nc(-c2ccncc2)nn1C(=O)c1ccccc1`: the IC50 on Coagulation factor XII is 0.106 µM; against Prothrombin, 0.962 µM; in series [1], > 5 µM; against Coagulation factor X, > 5 µM. Besides, the results for the Activity with Blood [2] and in the series with Blood [3] were 2% and 80%, respectively.

In the case of `Nc1n[nH]c(-c2ccccc2)n1`, the IC50 (against Coagulation factor XII; at Prothrombin; in series [1]; against Coagulation factor X) was > 5 µM in each case.

Consider `[H]/N=C(/N)c1ccc(NCc2nc3cc(C(=O)N(CCC(=O)O)c4ccccn4)ccc3n2C)cc1` [DABIGATRAN], for which the IC50 on Coagulation factor XII is > 33 µM. The Activity with Blood [2] worked out at 539%.

Take `CCOc1ccc(Nc2nc(N)n(C(=O)c3ccccc3)n2)cc1`: the IC50 on Coagulation factor XII was > 1 µM; against Prothrombin, > 5 µM; in series [1], > 5 µM; against Coagulation factor X, > 5 µM.

Consider `Nc1nc(-c2ccccn2)nn1C(=O)CNC(=O)c1ccccc1`, for which the IC50 against Coagulation factor XII is 13.2 µM; against Prothrombin, > 132 µM; in series [1] it was > 5 µM; at Coagulation factor X, > 5 µM. Also, in series [4], the inhibition came to 20%. For the same compound, the Activity is recorded as 3% with Blood [2] and -2% with Blood [3].

As for `Nc1nc(-c2ccccn2)nn1C(=O)c1ccco1`, the IC50 was 0.968 µM at Coagulation factor XII, 1.77 µM against Prothrombin, > 5 µM in series [1] and > 5 µM against Coagulation factor X. Also, in series [4], the inhibition came to 54%.

`Nc1nc(-c2ccccc2)nn1C(=O)c1ccccc1`: the IC50 against Coagulation factor XII was 0.539 µM; against Prothrombin it was 1.24 µM; in series [1], > 5 µM; on Coagulation factor X, > 5 µM. For the same compound, the Activity came out at 5% in the series with Blood [2] and 29% in the series on Blood [3].

As to `Nc1nc(-c2ccccn2)nn1C(=O)c1ccc(NC(=O)C(F)(F)F)cc1`, the IC50 at Coagulation factor XII was 0.142 µM; on Prothrombin it was 3.39 µM; in series [1] it was > 5 µM; against Coagulation factor X, > 5 µM. The Ratio IC50 in the series listed under Homo sapiens was determined as 24. In addition, the inhibition in series [4] came to 89%.

For `COc1ccc(C(=O)n2nc(-c3ccccn3)nc2N)cc1`, the IC50 against Coagulation factor XII was 0.291 µM; on Prothrombin it was 0.329 µM; in series [1], > 5 µM; against Coagulation factor X, > 5 µM. Also, the inhibition in series [4] was 80%. In addition, the Activity in the series on Blood [2] came out at 14%; with Blood [3] it was 108%.

Take `Nc1n[nH]c(-c2ccncc2)n1`: the IC50 (against Coagulation factor XII; on Prothrombin; in series [1]; on Coagulation factor X) was > 5 µM each time. In addition, the results for the Activity in the series on Blood [2] and in the series with Blood [3] were 1% and 5%, respectively.

Take `Nc1nc(-c2ccncc2)nn1C(=O)C1CCCCC1`: the IC50 at Coagulation factor XII is > 1 µM; against Prothrombin it was > 5 µM; in series [1], > 5 µM; at Coagulation factor X, > 5 µM. The Activity with Blood [2] was determined as 7%; in the series on Blood [3], 10%.

In the case of `Nc1nc(-c2ccccn2)nn1C(=O)C1CCCCC1`, the IC50 on Coagulation factor XII is > 1 µM; against Prothrombin, > 5 µM; in series [1], > 5 µM; at Coagulation factor X, > 5 µM. In series [4], the inhibition was found to be 11%.

`CCc1ccc(C(=O)n2nc(-c3ccccn3)nc2N)cc1`: the IC50 was 0.162 µM against Coagulation factor XII, 0.308 µM at Prothrombin, > 5 µM in series [1] and > 5 µM at Coagulation factor X. The inhibition in series [4] was found to be 85%. For the same compound, the Activity in the series on Blood [2] amounted to 6%; with Blood [3] it was 114%.

For `Nc1nc(-c2ccccn2)nn1C(=O)/C=C/c1ccccc1`, the IC50 at Coagulation factor XII was 9.82 µM; against Prothrombin, 1.56 µM; in series [1] it was > 5 µM; against Coagulation factor X, > 5 µM. The inhibition in series [4] worked out at 21%.

For `Nc1nc(-c2ccccn2)nn1C(=O)c1ccc(C(F)(F)F)cc1`, the IC50 on Coagulation factor XII was 3.21 µM; on Prothrombin, 4.57 µM; in series [1], > 5 µM; against Coagulation factor X, > 5 µM. Also, in series [4], the inhibition turned out to be 14%. Further, the results for the Activity in the series with Blood [2] and with Blood [3] were 8% and 40%, respectively.

For `Nc1nc(-c2ccccn2)nn1C(=O)c1ccc(F)cc1`, the IC50 against Coagulation factor XII is 0.306 µM; at Prothrombin, 0.481 µM; in series [1], > 5 µM; at Coagulation factor X, > 5 µM. In series [4], the inhibition came out at 79%. The Activity in the series with Blood [2] was determined as 8%; in the series with Blood [3], 78%.

As to `Nc1nc(-c2ccccn2)nn1C(=O)c1ccc(Br)cc1`, the IC50 against Coagulation factor XII was 0.793 µM; against Prothrombin, 0.239 µM; in series [1] it was > 5 µM; at Coagulation factor X, > 5 µM. In addition, the inhibition in series [4] is 58%. In addition, the Activity was found to be 16% in the series on Blood [2] and 119% in the series on Blood [3].

In general, IC50 refers to the concentration that gives 50% inhibition. Read a high IC50 as weaker potency. As a reminder, the inhibition is how much of the control response was suppressed.
